Results: ChEMBL document CHEMBL3817777, “A new motif for inhibitors of geranylgeranyl diphosphate synthase” (Bioorg Med Chem, 2016)
Activity calls are given as the source filed them. The rule behind the calls is not given here.

Key:
[1] = molecular target: T1, Geranylgeranyl pyrophosphate synthase (Homo sapiens) (UniProt O95749); assay: Inhibition of GGDPS in human RPMI8266 cells assessed as disruption of Rap1a geranylgeranylation at low concentrations after 48 hrs by immunoblot analysis; type: cell-based
T1 sequence (whole entry): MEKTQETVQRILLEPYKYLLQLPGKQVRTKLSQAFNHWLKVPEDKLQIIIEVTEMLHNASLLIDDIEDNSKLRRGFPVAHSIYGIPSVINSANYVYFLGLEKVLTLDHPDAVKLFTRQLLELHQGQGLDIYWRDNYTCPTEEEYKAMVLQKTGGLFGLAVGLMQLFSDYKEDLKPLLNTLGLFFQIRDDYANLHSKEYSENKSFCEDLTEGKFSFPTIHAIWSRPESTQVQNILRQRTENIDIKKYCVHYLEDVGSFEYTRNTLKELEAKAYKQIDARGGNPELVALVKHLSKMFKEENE
Procedure, shortened: (§1)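 Cells were lysed in RIPA buffer (0.15 M NaCl, 1% deoxycholate, 0.1% SDS, 1% Triton X-100, 0.05 M Tris HCl) with protease and phosphatase inhibitors. Protein was quantified by BCA, and equal amounts were run on SDS-PAGE and transferred to PVDF. Blots were probed for unmodified Rap1a, a GGTase I substrate, and detected with HRP secondary antibodies and ECL.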

[2] = molecular target: T1, Geranylgeranyl pyrophosphate synthase (Homo sapiens); assay: Inhibition of GGDPS in human RPMI8266 cells assessed as lambda light chain levels at low concentrations after 48 hrs by ELISA; type: cell-based
[3] = Cytotoxicity against human MM1S cells after 48 hrs by MTT assay; type: functional, cell-based; settings: MM1.S
Procedure, shortened: (§2)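 Cells were plated at 2.5 ×10^4 cells/100 μL/well and exposed to compounds for 48 hrs. MTT (5 mg/mL in PBS) was then added for 4 hrs, and the product was solubilized overnight at 37 °C in 0.01 M HCl/10% SDS. Absorbance was read at 540 nm, with untreated controls set as 100% MTT activity. Each test ran in quadruplicate across three independent experiments, and EC50 is reported as mean ± standard deviation.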

[4] = molecular target: T1, Geranylgeranyl pyrophosphate synthase (Homo sapiens); assay: Inhibition of GGDPS in human RPMI8266 cells assessed as lambda light chain levels after 48 hrs by ELISA; type: cell-based
[5] = Cytotoxicity against human ALMC2 cells after 48 hrs by MTT assay; type: functional, cell-based; settings: ALMC2, 48 h; procedure, shortened: as §2
[6] = molecular target: T1, Geranylgeranyl pyrophosphate synthase (Homo sapiens); assay: Inhibition of GGDPS in human RPMI8266 cells assessed as disruption of Rap1a geranylgeranylation after 48 hrs by immunoblot analysis; type: cell-based; procedure, shortened: as §1
[7] = Cytotoxicity against human RPMI8266 cells after 48 hrs by MTT assay; type: functional, cell-based; settings: RPMI8266, 48 h; procedure, shortened: as §2
[8] = molecular target: T1, Geranylgeranyl pyrophosphate synthase (Homo sapiens); assay: Inhibition of GGDPS in human RPMI8266 cells assessed as lambda light chain levels at 1 uM after 48 hrs by ELISA in presence of GGDP; type: cell-based
[9] = molecular target: T1, Geranylgeranyl pyrophosphate synthase (Homo sapiens); assay: Inhibition of GGDPS in human RPMI8266 cells assessed as disruption of Rap1a geranylgeranylation at 1 uM after 48 hrs by immunoblot analysis in presence of GGDP; type: cell-based; procedure, shortened: as §1
[10] = molecular target: T1, Geranylgeranyl pyrophosphate synthase (Homo sapiens); assay: Inhibition of GGDPS in human RPMI8266 cells assessed as disruption of Rap1a geranylgeranylation at 5 uM after 48 hrs by immunoblot analysis in presence of mevalonate; type: cell-based; procedure, shortened: as §1
[11] = molecular target: T1, Geranylgeranyl pyrophosphate synthase (Homo sapiens); assay: Inhibition of GGDPS in human RPMI8266 cells assessed as lambda light chain levels at 5 uM after 48 hrs by ELISA in presence of mevalonate; type: cell-based
[12] = molecular target: T1, Geranylgeranyl pyrophosphate synthase (Homo sapiens); assay: Inhibition of GGDPS in human RPMI8266 cells assessed as lambda light chain levels at 5 uM after 48 hrs by ELISA in presence of GGDP; type: cell-based
[13] = molecular target: T1, Geranylgeranyl pyrophosphate synthase (Homo sapiens); assay: Inhibition of GGDPS in human RPMI8266 cells assessed as disruption of Rap1a geranylgeranylation at 5 uM after 48 hrs by immunoblot analysis in presence of GGDP; type: cell-based; procedure, shortened: as §1

SMILES	inhibition [1]	inhibition [2]	EC50 [3] [µM]	inhibition [4]	EC50 [5] [µM]	inhibition [6]	EC50 [7] [µM]	inhibition [8]	inhibition [9]	inhibition [10]	inhibition [11]	inhibition [12]	inhibition [13]
CC(C)=CCC/C(C)=C/CC(C)(P(=O)(OCC[C@H](C)CCC=C(C)C)OCOC(=O)C(C)(C)C)P(=O)(OCOC(=O)C(C)(C)C)OCOC(=O)C(C)(C)C (stereo partly drawn)	Active	Active	–	–	–	–	–	–	–	–	–	–	–
CC(C)=CCC/C(C)=C/CC(CC=C(C)C)(P(=O)(OCC[C@@H](C)CCC=C(C)C)OCOC(=O)C(C)(C)C)P(=O)(OCOC(=O)C(C)(C)C)OCOC(=O)C(C)(C)C (stereo partly drawn)	–	–	25.3	Dose-dependent effect	28.2	Dose-dependent effect	7.3	–	–	–	–	–	–
CC(C)=CCC/C(C)=C/CC(P(=O)(OCC[C@@H](C)CCC=C(C)C)OCOC(=O)C(C)(C)C)P(=O)(OCOC(=O)C(C)(C)C)OCOC(=O)C(C)(C)C (stereo partly drawn)	–	–	5.7	Dose-dependent effect	12.6	Dose-dependent effect	7.1	–	–	–	–	–	–
CC(C)=CCC/C(C)=C/CC(C)(P(=O)(OCC[C@@H](C)CCC=C(C)C)OCOC(=O)C(C)(C)C)P(=O)(OCOC(=O)C(C)(C)C)OCOC(=O)C(C)(C)C (stereo partly drawn)	–	–	2.7	Dose-dependent effect	5.4	Dose-dependent effect	1.6	inactive	inactive	–	–	–	–
CC[C@H](C)C(=O)O[C@H]1C[C@@H](C)C=C2C=C[C@H](C)[C@H](CC[C@@H]3C[C@@H](O)CC(=O)O3)[C@H]21	–	–	–	–	–	–	–	–	–	inactive	inactive	inactive	inactive
CC(C)=CCC/C(C)=C/CC(C/C=C(\C)CCC=C(C)C)(P(=O)(OCC[C@@H](C)CCC=C(C)C)OCOC(=O)C(C)(C)C)P(=O)(OCOC(=O)C(C)(C)C)OCOC(=O)C(C)(C)C (stereo partly drawn)	–	–	48.2	Dose-dependent effect	> 100	Dose-dependent effect	26.7	–	–	–	–	–	–
C=CCC(C/C=C(\C)CCC=C(C)C)(P(=O)(OCC[C@@H](C)CCC=C(C)C)OCOC(=O)C(C)(C)C)P(=O)(OCOC(=O)C(C)(C)C)OCOC(=O)C(C)(C)C (stereo partly drawn)	–	–	10.7	Dose-dependent effect	25.4	Dose-dependent effect	8.4	–	–	–	–	–	–
